Measurements taken from ChEMBL document CHEMBL4732167, “Structure based design, synthesis, and biological evaluation of imidazole derivatives targeting dihydropteroate synthase enzyme” (Bioorg Med Chem Lett, 2021).
In brackets after ≈: the same amount, converted by molar mass.

Legend:
Staphylococcus aureus [1] = assay: Antibacterial activity against Staphylococcus aureus MTCC 96 assessed as bacterial growth inhibition; type: functional
Escherichia coli = assay: Antibacterial activity against Escherichia coli MTCC 443 assessed as bacterial growth inhibition; type: functional
Pseudomonas aeruginosa = assay: Antibacterial activity against Pseudomonas aeruginosa MTCC 1688 assessed as bacterial growth inhibition; type: functional
Aspergillus niger = assay: Antifungal activity against Aspergillus niger MTCC 282 assessed as fungal growth inhibition; type: functional
Candida albicans = assay: Antifungal activity against Candida albicans MTCC 227 assessed as fungal growth inhibition; type: functional
Streptococcus pyogenes = assay: Antibacterial activity against Streptococcus pyogenes MTCC 442 assessed as bacterial growth inhibition; type: functional
Aspergillus clavatus = assay: Antifungal activity against Aspergillus clavatus MTCC 1323 assessed as fungal growth inhibition; type: functional
[2] = system: Mycobacterium tuberculosis; assay: Antibacterial activity against Mycobacterium tuberculosis H37Rv assessed as bacterial growth inhibition; type: functional
Plasmodium falciparum = assay: Antimalarial activity against Plasmodium falciparum assessed as parasite growth inhibition; type: functional, organism-based
Bacteria = assay: Antibacterial activity against ESBL-producing bacteria assessed as bacterial growth inhibition; type: functional
Outline: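 Values are minimum inhibitory concentrations (MIC) in µg/mL, determined at an outside microbiology laboratory.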

Enterococcus = assay: Antibacterial activity against vancomycin-resistant Enterococcus assessed as inhibition of bacterial growth; type: functional
Outline: (§1)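 Growth inhibition of the drug-resistant strain was read out as the minimum inhibitory concentration (MIC), reported in µg/mL. The same protocol was also run on an ESBL strain.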

Staphylococcus aureus [3] = assay: Antibacterial activity against methicillin-resistant Staphylococcus aureus assessed as inhibition of bacterial growth; type: functional; outline: as §1
[4] = Antioxidant activity assessed as DPPH radical scavenging activity at 25 ug/ml (reference value: 22 to 40.2 %); type: functional; details: dose 25.0 µg/ml
Outline: (§2)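 DPPH radical scavenging was measured at 0, 25, 50, 75 and 100 µg/ml of each compound. Ascorbic acid was the reference.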

[5] = Antioxidant activity assessed as DPPH radical scavenging activity at 50 ug/ml (reference value: 22 to 40.2 %); type: functional; details: dose 50.0 µg/ml; outline: as §2
[6] = Antioxidant activity assessed as DPPH radical scavenging activity at 75 ug/ml (reference value: 22 to 40.2 %); type: functional; details: dose 75.0 µg/ml; outline: as §2
[7] = Antioxidant activity assessed as DPPH radical scavenging activity at 100 ug/ml (reference value: 22 to 40.2 %); type: functional; details: dose 100.0 µg/ml; outline: as §2
[8] = Antioxidant activity assessed as nitric oxide radical scavenging activity at 25 ug/ml (reference value: 25.8 to 41.6 %); type: functional; details: dose 25.0 µg/ml
Outline: (§3)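 Nitric oxide radical scavenging was tested at 0, 25, 50, 75 and 100 µg/ml of compound.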

[9] = Antioxidant activity assessed as nitric oxide radical scavenging activity at 50 ug/ml (reference value: 25.8 to 41.6 %); type: functional; details: dose 50.0 µg/ml; outline: as §3
[10] = Antioxidant activity assessed as nitric oxide radical scavenging activity at 75 ug/ml (reference value: 25.8 to 41.6 %); type: functional; details: dose 75.0 µg/ml; outline: as §3
[11] = Antioxidant activity assessed as nitric oxide radical scavenging activity at 100 ug/ml (reference value: 25.8 to 41.6 %); type: functional; details: dose 100.0 µg/ml; outline: as §3
[12] = Antioxidant activity assessed as hydrogen peroxide radical scavenging activity at 25 ug/ml (reference value: 23.6 to 43.1 %); type: functional; details: dose 25.0 µg/ml
Outline: (§4)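 Hydrogen peroxide scavenging was measured across a compound series of 0, 25, 50, 75 and 100 µg/ml.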

[13] = Antioxidant activity assessed as hydrogen peroxide radical scavenging activity at 50 ug/ml (reference value: 23.6 to 43.1 %); type: functional; details: dose 50.0 µg/ml; outline: as §4
[14] = Antioxidant activity assessed as hydrogen peroxide radical scavenging activity at 75 ug/ml (reference value: 23.6 to 43.1 %); type: functional; details: dose 75.0 µg/ml; outline: as §4
[15] = Antioxidant activity assessed as hydrogen peroxide radical scavenging activity at 100 ug/ml (reference value: 23.6 to 43.1 %); type: functional; details: dose 100.0 µg/ml; outline: as §4

SMILES	MIC (Staphylococcus aureus [1]) [µg/mL]	MIC (Escherichia coli) [µg/mL]	MIC (Pseudomonas aeruginosa) [µg/mL]	MFC (Aspergillus niger) [µg/mL]	MFC (Candida albicans) [µg/mL]	MIC (Streptococcus pyogenes) [µg/mL]	MFC (Aspergillus clavatus) [µg/mL]	MIC [2] [µg/mL]	IC50 (Plasmodium falciparum) [µg/mL]	MIC (Bacteria) [µg/mL]	MIC (Enterococcus) [µg/mL]	MIC (Staphylococcus aureus [3]) [µg/mL]	Activity [4] [%]	Activity [5] [%]	Activity [6] [%]	Activity [7] [%]	Activity [8] [%]	Activity [9] [%]	Activity [10] [%]	Activity [11] [%]	further results
CC(=O)c1c(C)nc(SCC(=O)Nc2ccc(OC(=O)c3ccc(Cl)cc3)cc2)n1-c1ccc(Br)cc1	250 (≈ 417 µM)	125 (≈ 209 µM)	100 (≈ 167 µM)	500 (≈ 835 µM)	1000 (≈ 1670 µM)	100 (≈ 167 µM)	500 (≈ 835 µM)	12.5 (≈ 20.9 µM)	1.04 (≈ 1.74 µM)	250 (≈ 417 µM)	500 (≈ 835 µM)	500 (≈ 835 µM)	45.2	52.1	65.2	83.1	38	62.4	82.3	90.8	Activity [12]: 38.7%; Activity [13]: 54.2%; Activity [14]: 68.9%; Activity [15]: 86.1%
CC(=O)c1c(C)nc(SCC(=O)Nc2ccc(OC(=O)c3ccco3)cc2)n1-c1ccc(F)cc1	500 (≈ 1010 µM)	100 (≈ 203 µM)	250 (≈ 507 µM)	500 (≈ 1010 µM)	500 (≈ 1010 µM)	250 (≈ 507 µM)	500 (≈ 1010 µM)	250 (≈ 507 µM)	0.36 (≈ 0.729 µM)	125 (≈ 253 µM)	500 (≈ 1010 µM)	1000 (≈ 2030 µM)	34.6	48.2	66.7	82.1	45.2	67.4	79.6	81.7	Activity [12]: 55.9%; Activity [13]: 64.8%; Activity [14]: 76.5%; Activity [15]: 85.1%
CC(=O)c1c(C)nc(SCC(=O)Nc2ccc(OCc3ccccc3)cc2)n1-c1ccccc1	25 (≈ 53 µM)	125 (≈ 265 µM)	50 (≈ 106 µM)	1000 (≈ 2120 µM)	500 (≈ 1060 µM)	125 (≈ 265 µM)	1000 (≈ 2120 µM)	500 (≈ 1060 µM)	0.93 (≈ 1.97 µM)	250 (≈ 530 µM)	500 (≈ 1060 µM)	100 (≈ 212 µM)	36.4	48.6	60	84.3	48.3	64.2	80.3	87.4	Activity [12]: 43.8%; Activity [13]: 58%; Activity [14]: 69.4%; Activity [15]: 81.9%
CC(=O)c1c(C)nc(SCC(=O)Nc2ccc(OC(=O)c3ccco3)cc2)n1-c1ccc(Br)cc1	100 (≈ 180 µM)	100 (≈ 180 µM)	250 (≈ 451 µM)	500 (≈ 902 µM)	1000 (≈ 1800 µM)	250 (≈ 451 µM)	500 (≈ 902 µM)	25 (≈ 45.1 µM)	1.18 (≈ 2.13 µM)	250 (≈ 451 µM)	250 (≈ 451 µM)	100 (≈ 180 µM)	43.2	57.1	64.8	88.7	49.3	65.3	75.8	86.7	Activity [12]: 51.7%; Activity [13]: 68.7%; Activity [14]: 79%; Activity [15]: 86.5%
COc1ccc(-n2c(SCC(=O)Nc3ccc(OC(=O)c4cccs4)cc3)nc(C)c2C(C)=O)cc1	25 (≈ 47.9 µM)	12.5 (≈ 24 µM)	12.5 (≈ 24 µM)	500 (≈ 959 µM)	1000 (≈ 1920 µM)	50 (≈ 95.9 µM)	500 (≈ 959 µM)	25 (≈ 47.9 µM)	0.45 (≈ 0.863 µM)	62.5 (≈ 120 µM)	100 (≈ 192 µM)	100 (≈ 192 µM)	46.8	56.1	68.1	81.6	42.3	69.1	76.8	81.7	Activity [12]: 39.4%; Activity [13]: 61%; Activity [14]: 76.4%; Activity [15]: 82.3%
COc1ccc(-n2c(SCC(=O)Nc3ccc(OCc4ccc(F)cc4)cc3)nc(C)c2C(C)=O)cc1	100 (≈ 192 µM)	12.5 (≈ 24.1 µM)	25 (≈ 48.1 µM)	500 (≈ 962 µM)	500 (≈ 962 µM)	100 (≈ 192 µM)	500 (≈ 962 µM)	50 (≈ 96.2 µM)	1.4 (≈ 2.69 µM)	25 (≈ 48.1 µM)	100 (≈ 192 µM)	125 (≈ 241 µM)	31.6	54.2	67.2	84.3	45.8	63.4	81.4	90.5	Activity [12]: 54%; Activity [13]: 68.1%; Activity [14]: 79.8%; Activity [15]: 84.3%
CC(=O)c1c(C)nc(SCC(=O)Nc2ccc(OCc3ccc(F)cc3)cc2)n1-c1ccc(Cl)cc1	100 (≈ 191 µM)	50 (≈ 95.4 µM)	25 (≈ 47.7 µM)	1000 (≈ 1910 µM)	1000 (≈ 1910 µM)	100 (≈ 191 µM)	1000 (≈ 1910 µM)	62.5 (≈ 119 µM)	0.73 (≈ 1.39 µM)	62.5 (≈ 119 µM)	62.5 (≈ 119 µM)	125 (≈ 239 µM)	42.9	58.6	67	91	50.8	58.3	84.3	89.5	Activity [12]: 51%; Activity [13]: 68.4%; Activity [14]: 74.5%; Activity [15]: 88.1%
